IMP-1 inhibitor: IMP-1 metallo-beta-lactamase inhibitors, primary screen, biochemical, epi-absorbance readout, Pseudomonas aeruginosa enzyme; metallo-beta-lactamase IMP-1 (Pseudomonas aeruginosa); purified IMP-1, nitrocefin hydrolysis, epi-absorbance fluorescence; inhibition, % at 5.6 µM; 290,000 tested, 0.45% active;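 active means inhibition above the mean plus 3 SD of all compounds in the same screening run, cut at about 4.5% in these data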;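 further: 0% = IMP-1 with DMSO and 100% = DMSO wells lacking enzyme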
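Assay system: purified IMP-1; Quantity: IMP-1 0.2 nM before substrate addition; Medium: HEPES buffer pH 7.1 with ZnSO4 and Brij 35; Incubation: 15 min enzyme–compound preincubation, then 25 min nitrocefin reaction, 25 °C; Signal: fluorescence quenching readout, ex 480/em 530 nm; Controls: DMSO with and without IMP-1; Repeats: singlicate testing.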
MEKK2 mut-MEK5: MEK5 binding signal on mutant MEKK2 PB1, primary screen, biochemical, multiplex bead flow cytometry, Alexa488-MEK5; 290,000 tested, 0.35% active; percent response, % at 10 µM; Alexa488-MEK5 binding to MEKK2 mutant; in the data active means percent response above about 24%, passing the limit was not always enough
VIM-2 inhibitor: VIM-2 metallo-beta-lactamase inhibitors, primary screen, biochemical, epi-absorbance readout, Pseudomonas aeruginosa enzyme; purified VIM-2, nitrocefin hydrolysis, epi-absorbance fluorescence; inhibition, % at 5.6 µM; 290,000 tested, 0.89% active;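 active means inhibition above the mean of all tested compounds plus 3 SD, cutoff set per screening run, cut at about 7.5% in these data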;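 further: red hydrolysis product quenches plate fluorescence so inhibitors raise well fluorescence; 0% = enzyme with DMSO and 100% = DMSO without enzyme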
MEKK2 WT-MEK5: modulators of MEK5 binding to wildtype MEKK2, primary screen, biochemical, multiplex bead flow cytometry, Alexa488-MEK5. Alexa488-MEK5 binding to MEKK2 WT; actives lie on both sides. Mitogen-activated protein kinase kinase kinase 2 (Homo sapiens), Q9Y2U5. binding response (% of control), % at 10 µM. AID 1531, 2009. 290,000 tested, 1.1% active; in the data active means binding response below about 67% or above about 130%
MEKK3 PB1 HTS: modulators of MEKK3-MEK5 PB1 binding, primary screen, biochemical, wildtype MEKK3, multiplex bead flow cytometry, Alexa488-MEK5 | Mitogen-activated protein kinase kinase kinase 3 (Homo sapiens), Q99759 | bead-based flow cytometry, Alexa488-MEK5 binding to MEKK3; actives lie on both sides; 0 = blocked by unlabeled MEK5, 100 = vehicle | binding response (% of control), % at 10 µM | 290,000 tested, 1.4% active;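 active means binding response more than 3 SD above or below the average of its plate-row segment, actives on both sides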;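 further: Alexa488 bead fluorescence after subtracting the streptavidin-only scavenger bead signal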
Target sequence (Q99759 whole entry, looked up): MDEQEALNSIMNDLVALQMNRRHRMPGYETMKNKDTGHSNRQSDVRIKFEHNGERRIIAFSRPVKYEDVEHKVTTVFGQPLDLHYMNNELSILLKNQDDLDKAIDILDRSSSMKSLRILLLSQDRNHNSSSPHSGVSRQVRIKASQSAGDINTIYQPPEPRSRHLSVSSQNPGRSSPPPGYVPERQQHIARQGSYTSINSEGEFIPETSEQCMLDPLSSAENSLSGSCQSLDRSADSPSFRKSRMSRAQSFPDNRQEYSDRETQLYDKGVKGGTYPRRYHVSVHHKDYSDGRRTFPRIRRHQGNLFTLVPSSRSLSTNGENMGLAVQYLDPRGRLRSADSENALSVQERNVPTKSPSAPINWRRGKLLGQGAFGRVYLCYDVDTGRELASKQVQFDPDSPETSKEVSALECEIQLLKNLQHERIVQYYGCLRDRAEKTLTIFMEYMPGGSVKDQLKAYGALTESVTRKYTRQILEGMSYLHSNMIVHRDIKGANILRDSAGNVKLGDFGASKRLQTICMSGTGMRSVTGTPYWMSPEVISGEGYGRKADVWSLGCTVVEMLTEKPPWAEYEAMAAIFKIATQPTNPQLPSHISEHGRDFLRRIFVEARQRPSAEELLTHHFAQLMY
MEKK2wt confirm: modulators of MEK5 binding to wildtype MEKK2, confirmation, biochemical, single concentration, multiplex bead flow cytometry; Alexa488-MEK5 binding to MEKK2 WT; actives lie on both sides; AID 1892, 2009; binding response (% of control), % at 10 µM; 5,900 tested, 2.4% active; shares compounds with MEKK3 PB1 HTS; in the data active means binding response below about 16% or above about 210%; inactive means in between
MEKK2mut-MEK5: mutant MEKK2 PB1-MEK5 binding signal retest – biochemical, single concentration, multiplex bead flow cytometry, confirmation. shares compounds with MEKK3 PB1 HTS. Alexa488-MEK5 binding to MEKK2 mutant. percent response, % at 10 µM. 5,900 tested, 2% active. AID 1893, 2009; in the data active means percent response mostly above about 71%, no sharp cut-off; inactive means mostly below about 38%;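 further: higher means compound restores mutant binding toward wildtype level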
MEKK3-MEK5 inh: MEKK3 wild-type PB1 binding to MEK5, inhibitors, confirmation, biochemical, bead multiplex flow cytometry, single concentration, wildtype; binding response (% of control), % at 10 µM; shares compounds with MEKK3 PB1 HTS; Alexa488-MEK5 binding to MEKK3; hits give low values; 5,900 tested, 1.8% active;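 active means binding response below 72% of control, or above a set upper limit, though filed actives all read lower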;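 further: 100% = DMSO only wells and 0% = binding blocked by excess unlabeled MEK5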
The depositor's hits bear a star; / = no result shown; [ ] = another dose, or the depositor's remark. Rows were chosen to be rich in hits. Some 3.4% of all compounds tested hit in one or more screens of this group.

SMILES | IMP-1 inhibitor | MEKK2 mut-MEK5 | VIM-2 inhibitor | MEKK2 WT-MEK5 | MEKK3 PB1 HTS | MEKK2wt confirm | MEKK2mut-MEK5 | MEKK3-MEK5 inh
N#C/C(=C\N1CCOCC1)c1ccccc1 | -4 | -10 | 2 | 85 | 83 | / | / | /
CN(C)CC/C=C1/c2ccccc2Sc2c(O)cc(Cl)cc21 | -4 | 10 | -2 | 105 | 103 | / | / | /
CC(C)C(C(=O)O)N1C(=O)/C(=C/c2cccn2C)SC1=S (configuration not stated) | -1 | -2 | 2 | 100 | 101 | / | / | /
O=C1CCN(Cc2ccccc2)CCN1[C@H](CSc1ccccc1)Cc1ccccc1 | -4 | 0 | -2 | 99 | 97 | / | / | /
C=CCOc1ccc(/C=N/N2C(=O)C(CC(=O)Nc3ccc(F)cc3F)SC2=NC)cc1 (configuration not stated) | -4 | 0 | -3 | 101 | 128* | 102 | 0 | 106
Nc1ccc(O)c(-c2nc3ccccc3s2)c1 | -3 | 0 | -3 | 97 | 94 | / | / | /
Cc1nc(-c2nc(-c3c(C(=O)NNC(=O)c4ccc(Cl)cc4)noc3C)cs2)cs1 | -1 | 2 | 0 | 107 | 103 | / | / | /
Cn1c(=O)c(/C=C/c2ccc(F)cc2)nc2ccccc21 | -4 | -10 | -6 | 55*[inhibitor] | 81 | 78 | -7 | 97
CC(C)c1ccc(S(=O)(=O)N2CCN(C(=O)c3cc(-c4ccccc4)n[nH]3)CC2)cc1 | -5 | 0 | -1 | 93 | 100 | / | / | /
CC(c1ccccc1)N1C(=O)C2C3C=CC(C4CC34)C2C1=O (configuration not stated) | -2 | -10 | -4 | 97 | 100 | / | / | /
Cn1cc(/C=C2/SC(=O)N(CC(=O)Nc3ccc4c(c3)OCO4)C2=O)c2ccccc21 | -1 | 2 | -1 | 95 | 99 | / | / | /
c1nc(N2CCOCC2)c2sc3nc(N4CCOCC4)c4c(c3c2n1)CCCC4 | -2 | / | -3 | / | / | / | / | /
COc1cc(-c2nc3n(n2)C(c2ccncc2)C(C(N)=O)=C(C)N3)cc(OC)c1OC (configuration not stated) | -1 | 5 | 1 | 114 | 122* | 57 | -20 | 85
O=C(c1ccc(S(=O)(=O)N2CCCC2)cc1)N1CCCc2ccccc21 | -3 | 27* | -3 | 119 | 117 | 100 | -1 | 105
Cc1ccc(-c2ccc(/C=N/n3cnnc3)o2)cc1 | -2 | 1 | -1 | 108 | 103 | / | / | /
CCN(CC)c1ccc(/C=C(\C#N)c2ccccn2)cc1 | -3 | -1 | -2 | 96 | 99 | / | / | /
CCN(CC)CCOc1ccc(/C(=C(/Cl)c2ccccc2)c2ccccc2)cc1 | -1 | 26* | -2 | 179* | 108 | 189 | 62 | 107
CCOCCOC(=O)C1=C(C)N(C)C(=O)NC1c1ccccc1Cl (configuration not stated) | -3 | -19 | -4 | 0.0*[inhibitor] | 1.0*[inhibitor] | 104 | 2 | 102
COc1ccc(NC(=O)C(NC(=O)CC2NC(=O)NC2=O)c2ccccc2)cc1 (configuration not stated) | -2 | 0 | -1 | 106 | 155* | 103 | 1 | 100
O=C(NC(=O)c1csnn1)Nc1ccccc1Cl | 2 | -3 | -1 | 102 | 101 | / | / | /
O=C(OCC(=O)N1CCc2ccccc21)c1ccccc1F | -3 | 12 | 2 | 100 | 101 | / | / | /
CC1CCC(C(C)C)C(OCC[N+](C)(C)C)C1 (configuration not stated) | 1 | 1 | 5 | 111 | 143* | 101 | 0 | 102
O=[N+]([O-])c1ccc(N2CCN(c3ccccc3F)CC2)c(S(=O)(=O)N2CCOCC2)c1 | -2 | -2 | -3 | 99 | 99 | / | / | /
CCC1CCCCN1CCCNC(=O)c1c(O)nc2ccccn2c1=O (configuration not stated) | -4 | 2 | -1 | 106 | 101 | / | / | /
COc1ccc2[nH]c3c(N4CCc5ccccc5C4)ncnc3c2c1 | -3 | 47 | -3 | 189* | 127 | 130 | 15 | 103
SMILES | IMP-1 inhibitor | MEKK2 mut-MEK5 | VIM-2 inhibitor | MEKK2 WT-MEK5 | MEKK3 PB1 HTS | MEKK2wt confirm | MEKK2mut-MEK5 | MEKK3-MEK5 inh
Cc1nn(C)cc1-c1cc(C(=O)O)c2ccccc2n1 | -2 | -3 | -3 | 23*[inhibitor] | 65*[inhibitor] | 95 | -3 | 97
COC(=O)N1C(=O)[C@](c2ccccc2)(C2CCCC2)N1C(=O)OC | -3 | 30* | -1 | 96 | 100 | 100 | -4 | 98
O=[N+]([O-])c1ccc(-c2ccc(/C=N/Nc3nc(N4CCCCC4)nc(N4CCCCC4)n3)o2)cc1 | -2 | 99* | -5 | 101 | 98 | 99 | -4 | 103
CC(C)C(=O)Nc1nnc(SCC(=O)NC2CC2)s1 | -2 | -15 | -3 | 11*[inhibitor] | 7.0*[inhibitor] | 100 | -4 | 101
O=C(N/C(=C/c1ccco1)C(=O)N1CCCCCC1)c1ccccc1 | -5 | -3 | -5 | 99 | 102 | / | / | /
COC(=O)Nc1nn(-c2ccc(C)cc2)c(=O)c(C#N)c1C | -2 | -13 | -2 | 92 | 92 | / | / | /
CN(C)C(=O)N1CCCC(C(=O)NCc2ccccc2Cl)C1 (configuration not stated) | -2 | 3 | -1 | 101 | 103 | / | / | /
CCN(CC)CCNC(=O)c1ccc(NC(=O)c2ccc(COc3ccccc3)cc2)cc1 | 0 | 26* | -2 | 162* | 101 | 168 | 31 | 106
O=C(NCCCn1ccnc1)c1cc(-c2ccc(Cl)cc2)nc2ccccc12 | -3 | / | -1 | / | / | / | / | /
COc1cc(O)c(C(CCN2CCN(c3ccccc3)CC2)c2ccc(N(C)C)cc2)c(OC)c1 (configuration not stated) | / | 9 | / | 151* | 123 | 143 | 19 | 104
O=c1[nH]c(=S)[nH]c2c1C(c1cc([N+](=O)[O-])c(N3CCOCC3)cc1N1CCOCC1)O2 (configuration not stated) | -3 | 5 | -3 | 125 | 142* | 96 | -2 | 99
Cc1cc(Br)cc(Cl)c1OC(=O)c1ccncc1 | -3 | -39 | 0 | 1.0*[inhibitor] | 1.0*[inhibitor] | / | / | /
COC(=O)c1cc(NC(=O)c2ccc(F)cc2)cc(C(=O)OC)c1 | -1 | 103* | -1 | / | 89 | 98 | -2 | 98
CN(C)c1ccc(/C=N\Nc2ccccn2)cc1 | -3 | 8 | 0 | 114 | 110 | / | / | /

Compound activity: PubChem BioAssay, several laboratories
